Key:
Rattus norvegicus [1] = species: Rattus norvegicus; assay: In vitro anti-oxytocic potency was evaluated in the absence of Mg2+; format: functional; details: read-out: pA2 (converted)
How it was run: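 Isolated rat uterus in medium containing no Mg2+. USP posterior pituitary reference standard used as agonist. In vitro pA2 values were derived as in Bankowski et al.; means ± SE.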

Rattus norvegicus [2] = assay: In vivo anti-vasopressor activity measured as the negative logarithm of the effective dose / the estimated volume of distribution (67 mL/kg); format: ADME, organism-based; details: read-out: pA2 (converted)
How it was run: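 Rats treated with phenoxybenzamine under urethane anesthesia. Pressor responses to the USP posterior pituitary standard were given intravenously. Effective dose (nmol/kg) was interpolated on a log scale; means ± SE of at least four estimates. pA2 = −log(effective dose / 67 mL/kg).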

Rattus norvegicus [3] = species: Rattus norvegicus; assay: In vitro anti-oxytocic potency was evaluated in the presence of 0.5 mM of Mg2+; format: functional; details: read-out: pA2 (converted)
How it was run: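 Isolated rat uterus in medium containing 0.5 mM Mg2+. USP posterior pituitary reference standard used as agonist. In vitro pA2 values were derived as in Bankowski et al.; means ± SE.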

Rattus norvegicus [4] = assay: In vivo antidiuretic activity in rats under ethanol anesthesia.; format: functional, Urine
How it was run: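 Rats under ethanol anesthesia, with the USP posterior pituitary reference standard as reference. Agonistic activity is expressed in units per milligram.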

| SMILES | Kb (Rattus norvegicus [1]) [nM] | Kb (Rattus norvegicus [2]) [nM] | Kb (Rattus norvegicus [3]) [nM] | Activity (Rattus norvegicus [4]) [units/mg] |
| --- | --- | --- | --- | --- |
| CCOc1ccc(C[C@@H]2NC(=O)CC(C)(C)SSC[C@@H](C(=O)N3CCC[C@H]3C(=O)N[C@@H](CCCN=C(N)N)C(=O)NCC(N)=O)NC(=O)[C@H](CC(N)=O)NC(=O)[C@H](C(C)C)NC(=O)[C@H](Cc3ccccc3)NC2=O)cc1 [listing 1 of 2 here] | 2.29 | 8.51 | 21.9 | – |
| CCOc1ccc(C[C@@H]2NC(=O)CC(C)(C)SSC[C@@H](C(=O)N3CCC[C@H]3C(=O)N[C@@H](CCCN=C(N)N)C(=O)NCC(N)=O)NC(=O)[C@H](CC(N)=O)NC(=O)[C@H](C(C)C)NC(=O)[C@H](Cc3ccccc3)NC2=O)cc1 [listing 2 of 2 here] | – | – | – | 0.62 |
| COc1ccc(C[C@@H]2NC(=O)CC(C)(C)SSC[C@@H](C(=O)N3CCC[C@H]3C(=O)N[C@@H](CCCN=C(N)N)C(=O)NCC(N)=O)NC(=O)[C@H](CC(N)=O)NC(=O)[C@H](C(C)C)NC(=O)[C@H](Cc3ccccc3)NC2=O)cc1 [listing 1 of 2 here] | 3.72 | 4.37 | 12.6 | – |
| COc1ccc(C[C@@H]2NC(=O)CC(C)(C)SSC[C@@H](C(=O)N3CCC[C@H]3C(=O)N[C@@H](CCCN=C(N)N)C(=O)NCC(N)=O)NC(=O)[C@H](CC(N)=O)NC(=O)[C@H](C(C)C)NC(=O)[C@H](Cc3ccccc3)NC2=O)cc1 [listing 2 of 2 here] | – | – | – | 2.9 |
| CCOc1ccc(C[C@@H]2NC(=O)CC(C)(C)SSC[C@@H](C(=O)N3CCC[C@H]3C(=O)N[C@H](CCCN=C(N)N)C(=O)NCC(N)=O)NC(=O)[C@H](CC(N)=O)NC(=O)[C@H](C(C)C)NC(=O)[C@H](Cc3ccccc3)NC2=O)cc1 [listing 1 of 2 here] | 15.1 | 3.47 | 26.9 | – |
| CCOc1ccc(C[C@@H]2NC(=O)CC(C)(C)SSC[C@@H](C(=O)N3CCC[C@H]3C(=O)N[C@H](CCCN=C(N)N)C(=O)NCC(N)=O)NC(=O)[C@H](CC(N)=O)NC(=O)[C@H](C(C)C)NC(=O)[C@H](Cc3ccccc3)NC2=O)cc1 [listing 2 of 2 here] | – | – | – | 0.2 |
| CCOc1ccc(C[C@@H]2NC(=O)CC(CC)(CC)SSC[C@@H](C(=O)N3CCC[C@H]3C(=O)N[C@H](CCCN=C(N)N)C(=O)NCC(N)=O)NC(=O)[C@H](CC(N)=O)NC(=O)[C@H](C(C)C)NC(=O)[C@H](Cc3ccccc3)NC2=O)cc1 [listing 1 of 2 here] | 10.5 | 6.46 | 12.9 | – |
| CCOc1ccc(C[C@@H]2NC(=O)CC(CC)(CC)SSC[C@@H](C(=O)N3CCC[C@H]3C(=O)N[C@H](CCCN=C(N)N)C(=O)NCC(N)=O)NC(=O)[C@H](CC(N)=O)NC(=O)[C@H](C(C)C)NC(=O)[C@H](Cc3ccccc3)NC2=O)cc1 [listing 2 of 2 here] | – | – | – | 0.07 |
| CCC1(CC)CC(=O)N[C@@H](Cc2ccc(OC)cc2)C(=O)N[C@@H](Cc2ccccc2)C(=O)N[C@@H](C(C)C)C(=O)N[C@@H](CC(N)=O)C(=O)N[C@H](C(=O)N2CCC[C@H]2C(=O)N[C@H](CCCN=C(N)N)C(=O)NCC(N)=O)CSS1 [listing 1 of 2 here] | 18.6 | 4.47 | 11.7 | – |
| CCC1(CC)CC(=O)N[C@@H](Cc2ccc(OC)cc2)C(=O)N[C@@H](Cc2ccccc2)C(=O)N[C@@H](C(C)C)C(=O)N[C@@H](CC(N)=O)C(=O)N[C@H](C(=O)N2CCC[C@H]2C(=O)N[C@H](CCCN=C(N)N)C(=O)NCC(N)=O)CSS1 [listing 2 of 2 here] | – | – | – | 0.11 |
| CCOc1ccc(C[C@@H]2NC(=O)CC(CC)(CC)SSC[C@@H](C(=O)N3CCC[C@H]3C(=O)N[C@@H](CCCN=C(N)N)C(=O)NCC(N)=O)NC(=O)[C@H](CC(N)=O)NC(=O)[C@H](CCC(N)=O)NC(=O)[C@H](Cc3ccccc3)NC2=O)cc1 [listing 1 of 2 here] | 3.72 | 3.47 | 10 | – |
| CCOc1ccc(C[C@@H]2NC(=O)CC(CC)(CC)SSC[C@@H](C(=O)N3CCC[C@H]3C(=O)N[C@@H](CCCN=C(N)N)C(=O)NCC(N)=O)NC(=O)[C@H](CC(N)=O)NC(=O)[C@H](CCC(N)=O)NC(=O)[C@H](Cc3ccccc3)NC2=O)cc1 [listing 2 of 2 here] | – | – | – | 0.035 |
| COc1ccc(C[C@@H]2NC(=O)CC(C)(C)SSC[C@@H](C(=O)N3CCC[C@H]3C(=O)N[C@H](CCCN=C(N)N)C(=O)NCC(N)=O)NC(=O)[C@H](CC(N)=O)NC(=O)[C@H](CCC(N)=O)NC(=O)[C@H](Cc3ccccc3)NC2=O)cc1 | 24.5 | 11 | 57.5 | 3.5 |
| CCOc1ccc(C[C@@H]2NC(=O)CC(C)(C)SSC[C@@H](C(=O)N3CCC[C@H]3C(=O)N[C@@H](CCCN=C(N)N)C(=O)NCC(N)=O)NC(=O)[C@H](CC(N)=O)NC(=O)[C@H](CCC(N)=O)NC(=O)[C@H](Cc3ccccc3)NC2=O)cc1 [listing 1 of 2 here] | 7.59 | 3.98 | 44.7 | – |
| CCOc1ccc(C[C@@H]2NC(=O)CC(C)(C)SSC[C@@H](C(=O)N3CCC[C@H]3C(=O)N[C@@H](CCCN=C(N)N)C(=O)NCC(N)=O)NC(=O)[C@H](CC(N)=O)NC(=O)[C@H](CCC(N)=O)NC(=O)[C@H](Cc3ccccc3)NC2=O)cc1 [listing 2 of 2 here] | – | – | – | 0.59 |
| COc1ccc(C[C@@H]2NC(=O)CC(C)(C)SSC[C@@H](C(=O)N3CCC[C@H]3C(=O)N[C@H](CCCN=C(N)N)C(=O)NCC(N)=O)NC(=O)[C@H](CC(N)=O)NC(=O)[C@H](C(C)C)NC(=O)[C@H](Cc3ccccc3)NC2=O)cc1 [listing 1 of 2 here] | 31.6 | 14.5 | 21.4 | – |

| SMILES | Kb (Rattus norvegicus [1]) [nM] | Kb (Rattus norvegicus [2]) [nM] | Kb (Rattus norvegicus [3]) [nM] | Activity (Rattus norvegicus [4]) [units/mg] |
| --- | --- | --- | --- | --- |
| COc1ccc(C[C@@H]2NC(=O)CC(C)(C)SSC[C@@H](C(=O)N3CCC[C@H]3C(=O)N[C@H](CCCN=C(N)N)C(=O)NCC(N)=O)NC(=O)[C@H](CC(N)=O)NC(=O)[C@H](C(C)C)NC(=O)[C@H](Cc3ccccc3)NC2=O)cc1 [listing 2 of 2 here] | – | – | – | 3.2 |
| CCOc1ccc(C[C@@H]2NC(=O)CC(CC)(CC)SSC[C@@H](C(=O)N3CCC[C@H]3C(=O)N[C@@H](CCCN=C(N)N)C(=O)NCC(N)=O)NC(=O)[C@H](CC(N)=O)NC(=O)[C@H](C(C)C)NC(=O)[C@H](Cc3ccccc3)NC2=O)cc1 [listing 1 of 2 here] | 7.41 | 3.8 | 37.2 | – |
| CCOc1ccc(C[C@@H]2NC(=O)CC(CC)(CC)SSC[C@@H](C(=O)N3CCC[C@H]3C(=O)N[C@@H](CCCN=C(N)N)C(=O)NCC(N)=O)NC(=O)[C@H](CC(N)=O)NC(=O)[C@H](C(C)C)NC(=O)[C@H](Cc3ccccc3)NC2=O)cc1 [listing 2 of 2 here] | – | – | – | 0.1 |
| CCC1(CC)CC(=O)N[C@@H](Cc2ccc(OC)cc2)C(=O)N[C@@H](Cc2ccccc2)C(=O)N[C@@H](C(C)C)C(=O)N[C@@H](CC(N)=O)C(=O)N[C@H](C(=O)N2CCC[C@H]2C(=O)N[C@@H](CCCN=C(N)N)C(=O)NCC(N)=O)CSS1 [listing 1 of 2 here] | 2.57 | 5.13 | 11.7 | – |
| CCC1(CC)CC(=O)N[C@@H](Cc2ccc(OC)cc2)C(=O)N[C@@H](Cc2ccccc2)C(=O)N[C@@H](C(C)C)C(=O)N[C@@H](CC(N)=O)C(=O)N[C@H](C(=O)N2CCC[C@H]2C(=O)N[C@@H](CCCN=C(N)N)C(=O)NCC(N)=O)CSS1 [listing 2 of 2 here] | – | – | – | 0.24 |
| CCOc1ccc(C[C@@H]2NC(=O)CC(CC)(CC)SSC[C@@H](C(=O)N3CCC[C@H]3C(=O)N[C@H](CCCN=C(N)N)C(=O)NCC(N)=O)NC(=O)[C@H](CC(N)=O)NC(=O)[C@H](CCC(N)=O)NC(=O)[C@H](Cc3ccccc3)NC2=O)cc1 [listing 1 of 2 here] | 70.8 | 4.68 | 28.8 | – |
| CCOc1ccc(C[C@@H]2NC(=O)CC(CC)(CC)SSC[C@@H](C(=O)N3CCC[C@H]3C(=O)N[C@H](CCCN=C(N)N)C(=O)NCC(N)=O)NC(=O)[C@H](CC(N)=O)NC(=O)[C@H](CCC(N)=O)NC(=O)[C@H](Cc3ccccc3)NC2=O)cc1 [listing 2 of 2 here] | – | – | – | 0.0003 |
| CCC1(CC)CC(=O)N[C@@H](Cc2ccc(OC)cc2)C(=O)N[C@@H](Cc2ccccc2)C(=O)N[C@@H](CCC(N)=O)C(=O)N[C@@H](CC(N)=O)C(=O)N[C@H](C(=O)N2CCC[C@H]2C(=O)N[C@@H](CCCN=C(N)N)C(=O)NCC(N)=O)CSS1 [listing 1 of 2 here] | 11 | 2.95 | 6.46 | – |
| CCC1(CC)CC(=O)N[C@@H](Cc2ccc(OC)cc2)C(=O)N[C@@H](Cc2ccccc2)C(=O)N[C@@H](CCC(N)=O)C(=O)N[C@@H](CC(N)=O)C(=O)N[C@H](C(=O)N2CCC[C@H]2C(=O)N[C@@H](CCCN=C(N)N)C(=O)NCC(N)=O)CSS1 [listing 2 of 2 here] | – | – | – | 0.066 |
| COc1ccc(C[C@@H]2NC(=O)CC3(CCCCC3)SSC[C@@H](C(=O)N3CCC[C@H]3C(=O)N[C@H](CCCN=C(N)N)C(=O)NCC(N)=O)NC(=O)[C@H](CC(N)=O)NC(=O)[C@H](CCC(N)=O)NC(=O)[C@H](Cc3ccccc3)NC2=O)cc1 | 7.41 | 2.4 | 57.5 | 0.31 |
| CCC1(CC)CC(=O)N[C@@H](Cc2ccc(OC)cc2)C(=O)N[C@@H](Cc2ccccc2)C(=O)N[C@@H](CCC(N)=O)C(=O)N[C@@H](CC(N)=O)C(=O)N[C@H](C(=O)N2CCC[C@H]2C(=O)NC(CCCN=C(N)N)C(=O)NCC(N)=O)CSS1 (stereo in doubt) [listing 1 of 2 here] | 19.1 | 2.69 | 7.94 | – |
| CCC1(CC)CC(=O)N[C@@H](Cc2ccc(OC)cc2)C(=O)N[C@@H](Cc2ccccc2)C(=O)N[C@@H](CCC(N)=O)C(=O)N[C@@H](CC(N)=O)C(=O)N[C@H](C(=O)N2CCC[C@H]2C(=O)NC(CCCN=C(N)N)C(=O)NCC(N)=O)CSS1 (stereo in doubt) [listing 2 of 2 here] | – | – | – | 0.019 |
| COc1ccc(C[C@@H]2NC(=O)CC(C)(C)SSC[C@@H](C(=O)N3CCC[C@H]3C(=O)NC(CCCN=C(N)N)C(=O)NCC(N)=O)NC(=O)[C@H](CC(N)=O)NC(=O)[C@H](CCC(N)=O)NC(=O)[C@H](Cc3ccccc3)NC2=O)cc1 (stereo in doubt) | 17 | 4.9 | 43.7 | 0.46 |
| CCOc1ccc(C[C@@H]2NC(=O)CC(C)(C)SSC[C@@H](C(=O)N3CCC[C@H]3C(=O)NC(CCCN=C(N)N)C(=O)NCC(N)=O)NC(=O)[C@H](CC(N)=O)NC(=O)[C@H](CCC(N)=O)NC(=O)[C@H](Cc3ccccc3)NC2=O)cc1 (stereo in doubt) [listing 1 of 2 here] | 14.1 | 5.37 | 38.9 | – |
| CCOc1ccc(C[C@@H]2NC(=O)CC(C)(C)SSC[C@@H](C(=O)N3CCC[C@H]3C(=O)NC(CCCN=C(N)N)C(=O)NCC(N)=O)NC(=O)[C@H](CC(N)=O)NC(=O)[C@H](CCC(N)=O)NC(=O)[C@H](Cc3ccccc3)NC2=O)cc1 (stereo in doubt) [listing 2 of 2 here] | – | – | – | 0.23 |

Reference: ChEMBL document CHEMBL1122821, “Synthesis and some pharmacological properties of 18 potent O-alkyltyrosine-substituted antagonists of the vasopressor responses to arginine-vasopressin” (J Med Chem, 1985)
